In general, IC50 refers to the concentration that gives 50% inhibition. A low value points to greater potency in that assay.

IC50 data for 1 molecule are collected here from ChEMBL document CHEMBL3580617, “Discovery of Benzimidazole CYP11B2 Inhibitors with in Vivo Activity in Rhesus Monkeys” (ACS Med Chem Lett, 2015).

For the experiment, the target named is T1, Alpha-2B adrenergic receptor (Homo sapiens, UniProt P18089).
T1 sequence (P18089 whole entry): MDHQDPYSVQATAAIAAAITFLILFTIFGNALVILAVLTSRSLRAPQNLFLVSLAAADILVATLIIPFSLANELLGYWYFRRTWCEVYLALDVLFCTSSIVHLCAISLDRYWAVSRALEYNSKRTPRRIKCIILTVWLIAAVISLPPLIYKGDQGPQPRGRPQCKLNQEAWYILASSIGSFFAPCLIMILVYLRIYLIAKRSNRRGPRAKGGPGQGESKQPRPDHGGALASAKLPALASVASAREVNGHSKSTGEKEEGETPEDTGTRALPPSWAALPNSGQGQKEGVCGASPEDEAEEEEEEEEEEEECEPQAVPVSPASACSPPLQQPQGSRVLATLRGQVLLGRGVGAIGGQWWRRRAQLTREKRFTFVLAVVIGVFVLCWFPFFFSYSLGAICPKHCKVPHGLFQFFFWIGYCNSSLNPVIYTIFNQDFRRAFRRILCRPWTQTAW
In words: Inhibition of adrenergic alpha-2B receptor (unknown origin). In outline: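 Binding activity was profiled across a panel of 114 receptors, enzymes and ion channels, with an IC50 determined against any target that was hit.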

Molecule `Fc1cncc(-c2nc3cc(F)c(F)cc3n2C2CC2)c1` came in with an IC50 of 2490 nM.
